Assay results pooled from the literature.
ABL1 phosphorylated: Tyrosine-protein kinase ABL1, phosphorylated (ABL1, Homo sapiens, UniProt P00519)
ABL1 T315I phosphorylated: Tyrosine-protein kinase ABL1, phosphorylated (ABL1, Homo sapiens, UniProt P00519, T315I)
ABL1 M351T: Tyrosine-protein kinase ABL1 (ABL1, Homo sapiens, UniProt P00519, M351T)
ABL1 H396P non-phosphorylated: Tyrosine-protein kinase ABL1, non-phosphorylated (ABL1, Homo sapiens, UniProt P00519, H396P)
ABL1 Q252H non-phosphorylated: Tyrosine-protein kinase ABL1, non-phosphorylated (ABL1, Homo sapiens, UniProt P00519, Q252H)
ABL1 M351T phosphorylated: Tyrosine-protein kinase ABL1, phosphorylated (ABL1, Homo sapiens, UniProt P00519, M351T)
ABL1 F317I non-phosphorylated: Tyrosine-protein kinase ABL1, non-phosphorylated (ABL1, Homo sapiens, UniProt P00519, F317I)
ABL1 H396P phosphorylated: Tyrosine-protein kinase ABL1, phosphorylated (ABL1, Homo sapiens, UniProt P00519, H396P)
ABL1 Y253F: Tyrosine-protein kinase ABL1 (ABL1, Homo sapiens, UniProt P00519, Y253F)
ABL1 non-phosphorylated: Tyrosine-protein kinase ABL1, non-phosphorylated (ABL1, Homo sapiens, UniProt P00519)
ABL1 Y253F phosphorylated: Tyrosine-protein kinase ABL1, phosphorylated (ABL1, Homo sapiens, UniProt P00519, Y253F)
ABL1 F317L phosphorylated: Tyrosine-protein kinase ABL1, phosphorylated (ABL1, Homo sapiens, UniProt P00519, F317L)

N#Cc1ccccc1CSc1nnc2c(n1)[nH]c1ccccc12  remaining binding (ABL1 phosphorylated; binding; competition with immobilised ligand; 10 µM): 94%
COC(=O)Nc1nc2ccc(C(=O)c3ccccc3)cc2[nH]1  remaining binding (ABL1 T315I phosphorylated; cell-free assay; competition with immobilised ligand; 10 µM): 3.2%
CN(c1ccnc(CNc2nc(Nc3ccc4c(c3)CC(=O)N4)ncc2C(F)(F)F)n1)S(C)(=O)=O  remaining binding (ABL1 phosphorylated; cell-free assay; competition with immobilised ligand; 1 µM): 40%
F[C@@H]1CCN(c2nccc(-c3cnn4ncccc34)n2)C1  remaining binding (ABL1 M351T; binding; 1 µM): 100%
O=C(c1ccc(Nc2nccc(-c3cc4ccccc4s3)n2)cc1)N1CCC(N2CCCC2)CC1  remaining binding (ABL1 phosphorylated; binding; competition with immobilised ligand; 1 µM): 21%
O=C(O)[C@H]1[C@H](Cn2nnc3ccccc3c2=O)CC[C@@H]1C(=O)c1ccc(OCCC2CCOCC2)cc1  remaining binding (ABL1 H396P non-phosphorylated; cell-free assay; competition with immobilised ligand; 1 µM): 94%
c1cncc(-c2cccc(Nc3nccc(NC4CCCCC4)n3)c2)c1  remaining binding (ABL1 Q252H non-phosphorylated; binding; competition with immobilised ligand; 10 µM): 20%
N[C@@H]1CCN(c2nccc(-c3cnn4ncccc34)n2)C1  remaining binding (Tyrosine-protein kinase ABL1 (ABL1, Homo sapiens, UniProt P00519, F317I); binding; 1 µM): 100%
O=C(NCCCN1CCOCC1)c1ccc(Nc2nccc(-c3cc4ccccc4s3)n2)cc1  remaining binding (Tyrosine-protein kinase ABL1, non-phosphorylated (ABL1, Homo sapiens, UniProt P00519, F317L); binding; competition with immobilised ligand; 1 µM): 90%
C[C@H]1CCN(c2nccc(-c3cnn4ncccc34)n2)C1  remaining binding (Tyrosine-protein kinase ABL1 (ABL1, Homo sapiens, UniProt P00519, Q252H); binding; 1 µM): 84%
Cc1cnc(Nc2ccc(C(=O)N3CCC(N4CCCC4)CC3)cc2)nc1-c1cc2ccccc2s1  remaining binding (ABL1 M351T phosphorylated; binding; competition with immobilised ligand; 1 µM): 1.4%
CCCCN(CCCC)C(=O)CN1C[C@H](c2cc(OC)c3c(c2)OCO3)[C@@H](C(=O)O)[C@@H]1CC(C)(C)CCC  remaining binding (ABL1 F317I non-phosphorylated; binding; competition with immobilised ligand; 1 µM): 98.5%
COc1cnc(Nc2cccc(S(N)(=O)=O)c2)nc1N1CCN(c2ccccc2)C(=O)C1  remaining binding (ABL1 H396P phosphorylated; binding; competition with immobilised ligand; 1 µM): 97%
CN1CCN(c2ccc(Nc3nccc(-c4cccc([N+](=O)[O-])c4)n3)cc2C(F)(F)F)CC1  remaining binding (Tyrosine-protein kinase ABL1 (ABL1, Homo sapiens, UniProt P00519, E255K); binding; 10 µM): 5.8%
O=C(NCC1CCOCC1)c1n[nH]cc1NC(=O)c1c(F)cccc1F  remaining binding (ABL1 F317I non-phosphorylated; binding; competition with immobilised ligand; 1 µM): 86%
O=C(c1ccc(Nc2ncc(Cl)c(-c3ccc(Cl)s3)n2)cc1)N1CCC(N2CCCC2)CC1  remaining binding (ABL1 H396P phosphorylated; binding; competition with immobilised ligand; 1 µM): 4.3%
Cc1cnn2ncc(-c3ccnc(N(C)C)n3)c2c1  remaining binding (ABL1 Y253F; binding; 1 µM): 85%
CC(=O)N1CCC(c2ccc(C(=O)NC3=NCCN3)cc2C(F)(F)F)CC1  remaining binding (ABL1 non-phosphorylated; cell-free assay; competition with immobilised ligand; 1 µM): 95%
CN(CCCC(F)(F)F)c1nccc(-c2cnn3ncccc23)n1  remaining binding (ABL1 Y253F; binding; 1 µM): 89%
O=C(c1ccc(Nc2ncc(Cl)c(-c3cc4ccccc4s3)n2)cc1)N1CCC(N2CCCC2)CC1  remaining binding (ABL1 Y253F phosphorylated; binding; competition with immobilised ligand; 1 µM): 8%
c1cnn2ncc(-c3ccnc(N4CCC45COC5)n3)c2c1  remaining binding (ABL1 Y253F; binding; 1 µM): 59%
O=C(NCCCN1CCOCC1)c1ccc(Nc2ncc(Cl)c(-c3ccc(Cl)s3)n2)cc1  remaining binding (ABL1 M351T phosphorylated; binding; competition with immobilised ligand; 1 µM): 27%
CN1CCN(c2cnc3c(C4CCN(C(=O)c5ccc(OC(F)(F)F)cc5N)CC4)ncnc3c2)CC1  remaining binding (ABL1 non-phosphorylated; cell-free assay; competition with immobilised ligand; 1 µM): 91%
CNC(=O)[C@@H]1CC[C@@H](n2c(-c3ccc4cnccc4c3)nc3ccc(C(=O)NCc4cccc(C(N)=O)c4)cc32)C1  remaining binding (ABL1 T315I phosphorylated; binding; competition with immobilised ligand; 1 µM): 100%
CN(C)c1nccc(-c2cnc3ncccn23)n1  remaining binding (ABL1 M351T; binding; 1 µM): 78%
CN(C(=O)c1ccccc1)c1cc(N(C)c2ccc3c(c2)CCc2ccc(C(=O)NCCN4CCOCC4)cc2C3=O)ccc1F  remaining binding (ABL1 F317L phosphorylated; cell-free assay; competition with immobilised ligand; 1 µM): 68%
COc1cnc(Nc2cccc(S(N)(=O)=O)c2)nc1N1CCN(c2ccccc2)CC1  remaining binding (ABL1 M351T phosphorylated; binding; competition with immobilised ligand; 1 µM): 98%
CCN1CCN(Cc2ccc(C(=O)Nc3ccc(C)c(Oc4ccc5c(c4)CC(=O)N5)c3)cc2C(F)(F)F)CC1  remaining binding (ABL1 F317L phosphorylated; binding; competition with immobilised ligand; 1 µM): 9.6%
C=CC(=O)N1CCC(C(=O)NCC(=O)N2CCN(c3nc(-c4cnc(N)nc4C(F)F)nc(N4CCOCC4)n3)CC2)CC1  remaining binding (Tyrosine-protein kinase ABL1, phosphorylated (ABL1, Homo sapiens, UniProt P00519, Q252H); binding; competition with immobilised ligand; 1 µM): 100%
Nc1ncc2c(n1)-c1c([nH]c3ccc(C#CC4CC4)cc13)CCCC2  remaining binding (ABL1 phosphorylated; binding; competition with immobilised ligand; 1 µM): 100%
CC(C)(C)c1ccc(-c2nc(CBr)nn2-c2cccc(O)c2)cc1  remaining binding (ABL1 phosphorylated; cell-free assay; competition with immobilised ligand; 10 µM): 85%
COc1ncc2cc3ccccc3nc2c1C#N  remaining binding (ABL1 H396P non-phosphorylated; cell-free assay; competition with immobilised ligand; 5 µM): 100%
C[C@@H](c1ccc(-n2cnc3c(N)ncnc32)cc1)N1CCc2nn(C)c(Cc3ccccc3)c2C1=O  remaining binding (ABL1 Q252H non-phosphorylated; binding; competition with immobilised ligand; 0.1 µM): 26%
Cc1noc([C@H]2C[C@@H](c3ccc(C(F)(F)F)cc3)CN(C(=O)N3CCS(=O)(=O)C3)C2)n1  remaining binding (Tyrosine-protein kinase ABL1, non-phosphorylated (ABL1, Homo sapiens, UniProt P00519, T315I); cell-free assay; competition with immobilised ligand; 1 µM): 100%
CN(c1nccc(-c2cnn3ncccc23)n1)C1CC1  remaining binding (ABL1 non-phosphorylated; binding; 1 µM): 100%
CS(=O)(=O)NCC[C@H](NC(=O)c1cncc2c1cnn2-c1ccc(F)cc1)c1ccnc(S(C)(=O)=O)c1  remaining binding (ABL1 Y253F phosphorylated; cell-free assay; competition with immobilised ligand; 1 µM): 95%
O=C(Nc1c[nH]nc1C(=O)NC1CCNCC1)c1cc(F)cc(F)c1  remaining binding (ABL1 F317I non-phosphorylated; binding; competition with immobilised ligand; 1 µM): 100%
